Bioassay records: PubChem BioAssay, Sanford-Burnham Center for Chemical Genomics
Most compounds without a hit are left out; they make up all but 1.9% or so of the library.
LMPTP block – LMPTP (human) inhibition. recombinant LMPTP-A, OMFP fluorogenic substrate, fluorescence intensity. inhibition, % at 20 µM. hit rate 0.22% among 360,000. AID 651560;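 active means compounds that cut the enzyme signal by at least half of the control window in the single-dose screen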;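 further: plate controls were DMSO wells with enzyme plus substrate for no effect and substrate without enzyme for full effect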
Target sequence (P24666 whole entry, looked up): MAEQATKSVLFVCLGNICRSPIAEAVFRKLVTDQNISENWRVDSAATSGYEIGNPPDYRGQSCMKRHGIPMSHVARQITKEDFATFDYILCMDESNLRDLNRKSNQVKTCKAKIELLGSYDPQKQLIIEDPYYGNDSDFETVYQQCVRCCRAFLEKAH
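test system = LMPTP-A | amount = 0.625 nM LMPTP-A final | reagent = fluorogenic phosphatase substrate OMFP at 400 µM final | incubation = 50 min at room temperature | benchmarks = no-enzyme low control, uninhibited high control | medium = Bis-Tris pH 6.0, DTT, detergent | signal = fluorescence intensity of OMFP turnover product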
CSN inh – blocks human CSN-mediated cullin deneddylation | inhibition, % at 12.5 µM | Purified CSN, SCF-Nedd8-OG deneddylation, fluorescence polarization | Q92905 | hit rate 0.38% among 360,000;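 active means pattern-corrected inhibition above about 35%, with an unprinted fluorescence ratio check between 0.5 and 1.5, limit read from the data, passing the limit was not always enough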;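 further: 0% = enzyme with substrate and 100% = substrate without enzyme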
Target sequence (Q92905 whole entry, looked up, one chain of several): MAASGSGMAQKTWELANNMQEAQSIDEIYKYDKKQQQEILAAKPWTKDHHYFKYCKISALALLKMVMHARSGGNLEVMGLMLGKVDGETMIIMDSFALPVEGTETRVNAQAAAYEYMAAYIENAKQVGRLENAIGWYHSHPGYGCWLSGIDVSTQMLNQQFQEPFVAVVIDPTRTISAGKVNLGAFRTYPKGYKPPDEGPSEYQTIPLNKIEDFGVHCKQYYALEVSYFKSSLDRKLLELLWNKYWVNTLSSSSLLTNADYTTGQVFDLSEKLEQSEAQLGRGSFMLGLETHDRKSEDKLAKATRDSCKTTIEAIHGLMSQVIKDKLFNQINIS
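Test system: Human Csn5 produced in HEK293T cells | Compound: 12.5 µM single point | Times: 90 min, room temperature | Signal: Fluorescence polarization readout | Read-out basis: % inhibition of substrate cleavage by Csn5 | Controls: no-enzyme wells high, enzyme-with-substrate wells low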
Scp1 inh – blocks human Scp-1 phosphatase activity | Recombinant Scp1, phosphopeptide, malachite green phosphate absorbance | inhibition, % at 20 µM | hit rate 0.88% among 340,000 | AID 493091;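 active means inhibition above about 50% at 20 µM, limit read from the data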;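 further: plate controls were DMSO wells with enzyme for no effect and wells lacking enzyme for full effect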
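Material – SCP-1 phosphatase catalytic domain, residues 76-261 · Buffer or medium – Acidic Tris acetate buffer with magnesium and detergent · Also added – Phospho 17-mer peptide substrate · Compound – single 20 µM dose, 1% DMSO · Times – 45 min room-temperature reaction, 5 min colour, 30 min stabiliser · Technique – Phosphate-binding colour reagent, absorbance read at 630 nm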
STEP inh – inhibitors of human striatal-enriched phosphatase STEP. inhibition, % at 20 µM. hit rate 0.25% among 360,000. P54829. recombinant STEP, OMFP fluorogenic substrate, fluorescence;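 active means inhibition at 20 µM, scaled per plate between control wells, above about 37%, limit read from the data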;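 further: 0% = DMSO with enzyme and substrate and 100% = substrate only without enzyme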
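System: STEP phosphatase, cell-free reaction; Buffer or medium: Bis-Tris pH 6.0 buffer with DTT, detergent; Incubation: 20 min at room temperature, dark; Measured by: fluorescence, 480/540 nm.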
SUMO1 PPI mod – modulators of human SUMO1-mediated protein-protein interactions. P63165. SUMO1 binding to a labelled peptide, TR-FRET, 1 h. inhibition, % at 20 µM. hit rate 0.33% among 360,000. AID 602429; in the data active means inhibition above about 37%
Target sequence (P63165 whole entry, looked up): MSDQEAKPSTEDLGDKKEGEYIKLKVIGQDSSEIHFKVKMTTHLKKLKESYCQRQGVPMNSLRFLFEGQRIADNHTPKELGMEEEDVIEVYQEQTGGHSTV
DNMT1 block – DNMT1 (human) enzyme inhibition; AID 588458; DNMT1 molecular beacon, Hinp1I cleavage, fluorescence; inhibition (reported as % activation of signal), % at 10 µM; P26358; hit rate 0.83% among 360,000; in the data active means inhibition above about 50%
Scp1 confirm – confirmation of human Scp-1 phosphatase inhibitors; shares compounds with Scp1 inh; recombinant SCP-1 catalytic domain, phosphate release, malachite green absorbance; hit rate 61% among 2,500; inhibition, % at 20 µM;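 further: plate controls were DMSO with enzyme for no effect and buffer wells lacking enzyme for full effect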
Scp-1 MG ctr – counter-screen for Scp-1 inhibitors: colorimetric interference | AID 540313 | 2,500 tested, under 10 active | apparent inhibition (interference), % at 20 µM | Colorimetric interference counterscreen, malachite green absorbance 630 nm | shares compounds with Scp1 inh;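 further: compounds added after enzyme reaction finished so only phosphate colour detection is probed; plate controls were DMSO wells with completed Scp-1 reaction for no effect and substrate wells lacking enzyme for full effect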
Scp1 DSF – validation of human Scp-1 inhibitors by thermal shift binding. Recombinant SCP1, Sypro Orange thermal shift Tm. hit rate 25% among 1,500. shares compounds with Scp1 inh. thermal shift relative to vanadate control, % at 40 µM;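 active means substances whose mean melting-temperature shift, as a percentage of the reference inhibitor's shift, reaches about 5.3%, limit read from the data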;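 further: 0% = Tm of DMSO wells and 100% = Tm with sodium orthovanadate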
* marks the source's active call; other numbers are inactive results.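 How the source made its calls, unless noted: active means inhibition of at least 30% at 20 µM; inactive means the rest.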

O=C(O)C1CC=C(Cl)CC1C(=O)NC1CCCCC1 (stereo not drawn) was read as LMPTP block -1, CSN inh -1, Scp1 inh -4, STEP inh -3, SUMO1 PPI mod -3 and DNMT1 block 1.
`OC(C[n+]1ccccc1)c1ccccc1` (stereo not drawn) gave LMPTP block -2, CSN inh 2, Scp1 inh -2, STEP inh -2, SUMO1 PPI mod 3 and DNMT1 block -3.
COc1ccc(-c2c(-c3ccccc3OC)sc3ccccc23)cc1C=O was read as LMPTP block 1, CSN inh 2, Scp1 inh 50*, STEP inh -2, SUMO1 PPI mod 6, DNMT1 block -2, Scp1 confirm 19 and Scp-1 MG ctr -8.
`COc1ccc(OC)c(NC(=O)CNC(=O)Cn2cnc3sc(C)cc3c2=O)c1` gave LMPTP block 0, CSN inh -4, Scp1 inh 1, STEP inh -3, SUMO1 PPI mod -4 and DNMT1 block 5.
`COc1ccc(C(=O)NCCc2c[nH]c3ccccc23)cc1[N+](=O)[O-]` gave LMPTP block 0, CSN inh 2, Scp1 inh -12, STEP inh 3, SUMO1 PPI mod -21 and DNMT1 block -3.
Screening O=C(Nc1ccc(F)cc1)c1sc2cc(C(F)(F)F)cnc2c1-c1cccs1 returned LMPTP block 4, CSN inh 6, Scp1 inh -2, STEP inh 6, SUMO1 PPI mod 10 and DNMT1 block -1.
Screening N#C/C(=C/c1ccccc1OCc1ccc(F)cc1)c1ccc(C(=O)O)cc1 returned LMPTP block 1, CSN inh -2, Scp1 inh 65*, STEP inh 2, SUMO1 PPI mod -7, DNMT1 block -8, Scp1 confirm 7 and Scp-1 MG ctr -21.
For CCCSc1nnc(NC(=O)CSc2sc3c(O)cc(=O)[nH]c3c2C#N)s1 the results were LMPTP block 0, CSN inh 0, Scp1 inh 70*, STEP inh -4, SUMO1 PPI mod 2, DNMT1 block -1, Scp1 confirm 65*, Scp-1 MG ctr -16 and Scp1 DSF 12*.
`Cc1cc(Br)ccc1OCC(=O)NNC(=O)c1ccc(NC(=O)C2CC2)cc1` gave LMPTP block 5, CSN inh -3, Scp1 inh 61*, STEP inh -1, SUMO1 PPI mod -1, DNMT1 block 12, Scp1 confirm 9 and Scp-1 MG ctr -10.
`CCOC(=O)NN1C(=O)c2ccccc2NC1(C)C` gave LMPTP block 0, CSN inh 7, Scp1 inh 72*, STEP inh -1, SUMO1 PPI mod 2, DNMT1 block 0, Scp1 confirm -4 and Scp-1 MG ctr -7.
Screening CC(=O)Nc1ccc(/C(C)=N/NC(=O)c2ccc(COc3ccccc3Cl)o2)cc1 returned LMPTP block 3, CSN inh 4, Scp1 inh 104*, STEP inh 24, SUMO1 PPI mod 21, DNMT1 block 21, Scp1 confirm 65*, Scp-1 MG ctr -7 and Scp1 DSF -26.
Screening COc1ccc(S(=O)(=O)NCCN2CCOCC2)c(C)c1C returned LMPTP block -3, CSN inh 0, Scp1 inh 81*, STEP inh 1, SUMO1 PPI mod 4, DNMT1 block 0, Scp1 confirm -13 and Scp-1 MG ctr -12.
COc1ccc(NC(=O)N(C)C[C@H]2Oc3ccc(NS(=O)(=O)c4c(C)noc4C)cc3C(=O)N([C@H](C)CO)C[C@@H]2C)cc1 was read as LMPTP block -1, CSN inh -3, Scp1 inh 58*, STEP inh -2, SUMO1 PPI mod 2, DNMT1 block 12, Scp1 confirm 10 and Scp-1 MG ctr -17.
CC(=O)Oc1c(C)cc(Cl)cc1C(=O)Nc1ccc([N+](=O)[O-])cc1Cl was read as LMPTP block 0, CSN inh 1, Scp1 inh -7, STEP inh 0, SUMO1 PPI mod -5 and DNMT1 block 0.
For C[C@H](CO)N1C[C@H](C)[C@@H](CN(C)Cc2ccc(Cl)c(Cl)c2)Oc2c(NS(=O)(=O)c3cn(C)cn3)cccc2C1=O the results were LMPTP block -2, CSN inh -2, Scp1 inh 59*, STEP inh 0, SUMO1 PPI mod 4, DNMT1 block -1, Scp1 confirm -7 and Scp-1 MG ctr -17.
`Cc1ccc(NC(=O)CN2C(=O)S/C(=C\c3cc(Cl)c(OCC(=O)O)c(Cl)c3)C2=O)cc1` gave LMPTP block 85*, CSN inh 15, Scp1 inh 90*, STEP inh 98*, SUMO1 PPI mod 20, DNMT1 block 8, Scp1 confirm 57*, Scp-1 MG ctr -15 and Scp1 DSF -4.
For CCOC(=O)C1CCCN(C(=O)c2ccc(Cl)c(S(=O)(=O)N3CCCCCC3)c2)C1 (stereo not drawn) the results were LMPTP block 1, CSN inh 3, Scp1 inh -5, STEP inh -1, SUMO1 PPI mod 19 and DNMT1 block 2.
CCNc1nc(NCC)n2c(SCC(=O)Nc3ccc(OC(F)F)cc3)nnc2n1 was read as LMPTP block 4, CSN inh 5, Scp1 inh 68*, STEP inh 2, SUMO1 PPI mod 20, DNMT1 block 49, Scp1 confirm 39*, Scp-1 MG ctr -11 and Scp1 DSF -13.
For CCCCn1c(-c2ccc(C(C)(C)C)cc2)nc2cc3[nH]c(=O)c(C(C)C)nc3cc21 the results were LMPTP block 3, CSN inh -1, Scp1 inh 5, STEP inh 3, SUMO1 PPI mod 0 and DNMT1 block -22.
For COC(=O)c1ccc(Cn2c(O)c(N=NC(N)=S)c3ccccc32)o1 the results were LMPTP block 3, CSN inh 3, Scp1 inh 60*, STEP inh 2, SUMO1 PPI mod -26, DNMT1 block 40, Scp1 confirm -12 and Scp-1 MG ctr -20.
